Results as given in ChEMBL document CHEMBL1909556, “Synthesis and properties of novel 2'-O-alkoxymethyl-modified nucleic acids” (Bioorg Med Chem Lett, 2011).
Active and inactive are the calls of the source. The calls are words filed in the database; no cut-off is given here.

Key:
[1] = Nuclease stability of compound assessed as snake venom phosphodiesterase-mediated degradation at 10 uM after 2 hrs by RP-HPLC analysis; assay type: physicochemical
Summary of the method: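 Snake venom phosphodiesterase digestion at 4 × 10^-4 units/ml of 10 μM oligoribonucleotide for 2 h. Buffer was 50 mM Tris-HCl pH 8.5 with 72 mM NaCl and 14 mM MgCl2. The degradation ratio was estimated by reversed-phase HPLC.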

[2] = system: Nucleic Acid; assay: Binding affinity to A12 RNA assessed as change in melting temperature at 2 uM compound at pH 7; assay type: nucleic-acid assay
[3] = system: Nucleic Acid; assay: Binding affinity to dA12 DNA assessed as change in melting temperature at 2 uM compound at pH 7; assay type: nucleic-acid assay

With `N#CCCOCO[C@@H]1[C@H](O)[C@@H](COP(=O)(O)O[C@H]2[C@@H](OCOCCC#N)[C@H](n3ccc(=O)[nH]c3=O)O[C@@H]2COP(=O)(O)O[C@H]2[C@@H](OCOCCC#N)[C@H](n3ccc(=O)[nH]c3=O)O[C@@H]2COP(=O)(O)O[C@H]2[C@@H](OCOCCC#N)[C@H](n3ccc(=O)[nH]c3=O)O[C@@H]2COP(=O)(O)O[C@H]2[C@@H](OCOCCC#N)[C@H](n3ccc(=O)[nH]c3=O)O[C@@H]2COP(=O)(O)O[C@H]2[C@@H](OCOCCC#N)[C@H](n3ccc(=O)[nH]c3=O)O[C@@H]2COP(=O)(O)O[C@H]2[C@@H](OCOCCC#N)[C@H](n3ccc(=O)[nH]c3=O)O[C@@H]2COP(=O)(O)O[C@H]2[C@@H](OCOCCC#N)[C@H](n3ccc(=O)[nH]c3=O)O[C@@H]2COP(=O)(O)O[C@H]2[C@@H](OCOCCC#N)[C@H](n3ccc(=O)[nH]c3=O)O[C@@H]2COP(=O)(O)O[C@H]2[C@@H](OCOCCC#N)[C@H](n3ccc(=O)[nH]c3=O)O[C@@H]2COP(=O)(O)O[C@H]2[C@@H](OCOCCC#N)[C@H](n3ccc(=O)[nH]c3=O)O[C@@H]2COP(=O)(O)O[C@H]2[C@@H](OCOCCC#N)[C@H](n3ccc(=O)[nH]c3=O)O[C@@H]2CO)O[C@H]1n1ccc(=O)[nH]c1=O` the Stability [1] was “Stable” and the ΔTm [2] was 2.8 °C.
`O=c1ccn([C@@H]2O[C@H](COP(=O)(O)O[C@H]3[C@@H](OCOCC(F)(F)F)[C@H](n4ccc(=O)[nH]c4=O)O[C@@H]3COP(=O)(O)O[C@H]3[C@@H](OCOCC(F)(F)F)[C@H](n4ccc(=O)[nH]c4=O)O[C@@H]3COP(=O)(O)O[C@H]3[C@@H](OCOCC(F)(F)F)[C@H](n4ccc(=O)[nH]c4=O)O[C@@H]3COP(=O)(O)O[C@H]3[C@@H](OCOCC(F)(F)F)[C@H](n4ccc(=O)[nH]c4=O)O[C@@H]3COP(=O)(O)O[C@H]3[C@@H](OCOCC(F)(F)F)[C@H](n4ccc(=O)[nH]c4=O)O[C@@H]3COP(=O)(O)O[C@H]3[C@@H](OCOCC(F)(F)F)[C@H](n4ccc(=O)[nH]c4=O)O[C@@H]3COP(=O)(O)O[C@H]3[C@@H](OCOCC(F)(F)F)[C@H](n4ccc(=O)[nH]c4=O)O[C@@H]3COP(=O)(O)O[C@H]3[C@@H](OCOCC(F)(F)F)[C@H](n4ccc(=O)[nH]c4=O)O[C@@H]3COP(=O)(O)O[C@H]3[C@@H](OCOCC(F)(F)F)[C@H](n4ccc(=O)[nH]c4=O)O[C@@H]3COP(=O)(O)O[C@H]3[C@@H](OCOCC(F)(F)F)[C@H](n4ccc(=O)[nH]c4=O)O[C@@H]3COP(=O)(O)O[C@H]3[C@@H](OCOCC(F)(F)F)[C@H](n4ccc(=O)[nH]c4=O)O[C@@H]3CO)[C@@H](O)[C@H]2OCOCC(F)(F)F)c(=O)[nH]1` showed a ΔTm [2] of 4.5 °C.
`O=c1ccn([C@@H]2O[C@H](COP(=O)(O)O[C@H]3[C@@H](OCOCC(F)F)[C@H](n4ccc(=O)[nH]c4=O)O[C@@H]3COP(=O)(O)O[C@H]3[C@@H](OCOCC(F)F)[C@H](n4ccc(=O)[nH]c4=O)O[C@@H]3COP(=O)(O)O[C@H]3[C@@H](OCOCC(F)F)[C@H](n4ccc(=O)[nH]c4=O)O[C@@H]3COP(=O)(O)O[C@H]3[C@@H](OCOCC(F)F)[C@H](n4ccc(=O)[nH]c4=O)O[C@@H]3COP(=O)(O)O[C@H]3[C@@H](OCOCC(F)F)[C@H](n4ccc(=O)[nH]c4=O)O[C@@H]3COP(=O)(O)O[C@H]3[C@@H](OCOCC(F)F)[C@H](n4ccc(=O)[nH]c4=O)O[C@@H]3COP(=O)(O)O[C@H]3[C@@H](OCOCC(F)F)[C@H](n4ccc(=O)[nH]c4=O)O[C@@H]3COP(=O)(O)O[C@H]3[C@@H](OCOCC(F)F)[C@H](n4ccc(=O)[nH]c4=O)O[C@@H]3COP(=O)(O)O[C@H]3[C@@H](OCOCC(F)F)[C@H](n4ccc(=O)[nH]c4=O)O[C@@H]3COP(=O)(O)O[C@H]3[C@@H](OCOCC(F)F)[C@H](n4ccc(=O)[nH]c4=O)O[C@@H]3COP(=O)(O)O[C@H]3[C@@H](OCOCC(F)F)[C@H](n4ccc(=O)[nH]c4=O)O[C@@H]3CO)[C@@H](O)[C@H]2OCOCC(F)F)c(=O)[nH]1` showed a ΔTm [2] of 3.5 °C.
For `O=c1ccn([C@@H]2O[C@H](COP(=O)(O)O[C@H]3[C@@H](OCOCC(Cl)(Cl)Cl)[C@H](n4ccc(=O)[nH]c4=O)O[C@@H]3COP(=O)(O)O[C@H]3[C@@H](OCOCC(Cl)(Cl)Cl)[C@H](n4ccc(=O)[nH]c4=O)O[C@@H]3COP(=O)(O)O[C@H]3[C@@H](OCOCC(Cl)(Cl)Cl)[C@H](n4ccc(=O)[nH]c4=O)O[C@@H]3COP(=O)(O)O[C@H]3[C@@H](OCOCC(Cl)(Cl)Cl)[C@H](n4ccc(=O)[nH]c4=O)O[C@@H]3COP(=O)(O)O[C@H]3[C@@H](OCOCC(Cl)(Cl)Cl)[C@H](n4ccc(=O)[nH]c4=O)O[C@@H]3COP(=O)(O)O[C@H]3[C@@H](OCOCC(Cl)(Cl)Cl)[C@H](n4ccc(=O)[nH]c4=O)O[C@@H]3COP(=O)(O)O[C@H]3[C@@H](OCOCC(Cl)(Cl)Cl)[C@H](n4ccc(=O)[nH]c4=O)O[C@@H]3COP(=O)(O)O[C@H]3[C@@H](OCOCC(Cl)(Cl)Cl)[C@H](n4ccc(=O)[nH]c4=O)O[C@@H]3COP(=O)(O)O[C@H]3[C@@H](OCOCC(Cl)(Cl)Cl)[C@H](n4ccc(=O)[nH]c4=O)O[C@@H]3COP(=O)(O)O[C@H]3[C@@H](OCOCC(Cl)(Cl)Cl)[C@H](n4ccc(=O)[nH]c4=O)O[C@@H]3COP(=O)(O)O[C@H]3[C@@H](OCOCC(Cl)(Cl)Cl)[C@H](n4ccc(=O)[nH]c4=O)O[C@@H]3CO)[C@@H](O)[C@H]2OCOCC(Cl)(Cl)Cl)c(=O)[nH]1`, the Stability [1] was “Unstable” and the ΔTm [2] was -0.8 °C.
In the case of `O=c1ccn([C@@H]2O[C@H](COP(=O)(O)O[C@H]3[C@@H](OCOCC(Cl)Cl)[C@H](n4ccc(=O)[nH]c4=O)O[C@@H]3COP(=O)(O)O[C@H]3[C@@H](OCOCC(Cl)Cl)[C@H](n4ccc(=O)[nH]c4=O)O[C@@H]3COP(=O)(O)O[C@H]3[C@@H](OCOCC(Cl)Cl)[C@H](n4ccc(=O)[nH]c4=O)O[C@@H]3COP(=O)(O)O[C@H]3[C@@H](OCOCC(Cl)Cl)[C@H](n4ccc(=O)[nH]c4=O)O[C@@H]3COP(=O)(O)O[C@H]3[C@@H](OCOCC(Cl)Cl)[C@H](n4ccc(=O)[nH]c4=O)O[C@@H]3COP(=O)(O)O[C@H]3[C@@H](OCOCC(Cl)Cl)[C@H](n4ccc(=O)[nH]c4=O)O[C@@H]3COP(=O)(O)O[C@H]3[C@@H](OCOCC(Cl)Cl)[C@H](n4ccc(=O)[nH]c4=O)O[C@@H]3COP(=O)(O)O[C@H]3[C@@H](OCOCC(Cl)Cl)[C@H](n4ccc(=O)[nH]c4=O)O[C@@H]3COP(=O)(O)O[C@H]3[C@@H](OCOCC(Cl)Cl)[C@H](n4ccc(=O)[nH]c4=O)O[C@@H]3COP(=O)(O)O[C@H]3[C@@H](OCOCC(Cl)Cl)[C@H](n4ccc(=O)[nH]c4=O)O[C@@H]3COP(=O)(O)O[C@H]3[C@@H](OCOCC(Cl)Cl)[C@H](n4ccc(=O)[nH]c4=O)O[C@@H]3CO)[C@@H](O)[C@H]2OCOCC(Cl)Cl)c(=O)[nH]1`, the Activity [3] is reported as “inactive”, the Stability [1] is reported as “Unstable” and the ΔTm [2] is reported as 10.8 °C.
For `O=c1ccn([C@@H]2O[C@H](COP(=O)(O)O[C@H]3[C@@H](O)[C@H](n4ccc(=O)[nH]c4=O)O[C@@H]3COP(=O)(O)O[C@H]3[C@@H](O)[C@H](n4ccc(=O)[nH]c4=O)O[C@@H]3COP(=O)(O)O[C@H]3[C@@H](O)[C@H](n4ccc(=O)[nH]c4=O)O[C@@H]3COP(=O)(O)O[C@H]3[C@@H](O)[C@H](n4ccc(=O)[nH]c4=O)O[C@@H]3COP(=O)(O)O[C@H]3[C@@H](O)[C@H](n4ccc(=O)[nH]c4=O)O[C@@H]3COP(=O)(O)O[C@H]3[C@@H](O)[C@H](n4ccc(=O)[nH]c4=O)O[C@@H]3COP(=O)(O)O[C@H]3[C@@H](O)[C@H](n4ccc(=O)[nH]c4=O)O[C@@H]3COP(=O)(O)O[C@H]3[C@@H](O)[C@H](n4ccc(=O)[nH]c4=O)O[C@@H]3COP(=O)(O)O[C@H]3[C@@H](O)[C@H](n4ccc(=O)[nH]c4=O)O[C@@H]3COP(=O)(O)O[C@H]3[C@@H](O)[C@H](n4ccc(=O)[nH]c4=O)O[C@@H]3COP(=O)(O)O[C@H]3[C@@H](O)[C@H](n4ccc(=O)[nH]c4=O)O[C@@H]3CO)[C@@H](O)[C@H]2O)c(=O)[nH]1`, the ΔTm [2] was 0 °C.
For `CCOCO[C@@H]1[C@H](O)[C@@H](COP(=O)(O)O[C@H]2[C@@H](OCOCC)[C@H](n3ccc(=O)[nH]c3=O)O[C@@H]2COP(=O)(O)O[C@H]2[C@@H](OCOCC)[C@H](n3ccc(=O)[nH]c3=O)O[C@@H]2COP(=O)(O)O[C@H]2[C@@H](OCOCC)[C@H](n3ccc(=O)[nH]c3=O)O[C@@H]2COP(=O)(O)O[C@H]2[C@@H](OCOCC)[C@H](n3ccc(=O)[nH]c3=O)O[C@@H]2COP(=O)(O)O[C@H]2[C@@H](OCOCC)[C@H](n3ccc(=O)[nH]c3=O)O[C@@H]2COP(=O)(O)O[C@H]2[C@@H](OCOCC)[C@H](n3ccc(=O)[nH]c3=O)O[C@@H]2COP(=O)(O)O[C@H]2[C@@H](OCOCC)[C@H](n3ccc(=O)[nH]c3=O)O[C@@H]2COP(=O)(O)O[C@H]2[C@@H](OCOCC)[C@H](n3ccc(=O)[nH]c3=O)O[C@@H]2COP(=O)(O)O[C@H]2[C@@H](OCOCC)[C@H](n3ccc(=O)[nH]c3=O)O[C@@H]2COP(=O)(O)O[C@H]2[C@@H](OCOCC)[C@H](n3ccc(=O)[nH]c3=O)O[C@@H]2COP(=O)(O)O[C@H]2[C@@H](OCOCC)[C@H](n3ccc(=O)[nH]c3=O)O[C@@H]2CO)O[C@H]1n1ccc(=O)[nH]c1=O`, the Stability [1] was “Unstable” and the ΔTm [2] was -2.5 °C.
In the case of `O=c1ccn([C@@H]2O[C@H](COP(=O)(O)O[C@H]3[C@@H](OCOCCCl)[C@H](n4ccc(=O)[nH]c4=O)O[C@@H]3COP(=O)(O)O[C@H]3[C@@H](OCOCCCl)[C@H](n4ccc(=O)[nH]c4=O)O[C@@H]3COP(=O)(O)O[C@H]3[C@@H](OCOCCCl)[C@H](n4ccc(=O)[nH]c4=O)O[C@@H]3COP(=O)(O)O[C@H]3[C@@H](OCOCCCl)[C@H](n4ccc(=O)[nH]c4=O)O[C@@H]3COP(=O)(O)O[C@H]3[C@@H](OCOCCCl)[C@H](n4ccc(=O)[nH]c4=O)O[C@@H]3COP(=O)(O)O[C@H]3[C@@H](OCOCCCl)[C@H](n4ccc(=O)[nH]c4=O)O[C@@H]3COP(=O)(O)O[C@H]3[C@@H](OCOCCCl)[C@H](n4ccc(=O)[nH]c4=O)O[C@@H]3COP(=O)(O)O[C@H]3[C@@H](OCOCCCl)[C@H](n4ccc(=O)[nH]c4=O)O[C@@H]3COP(=O)(O)O[C@H]3[C@@H](OCOCCCl)[C@H](n4ccc(=O)[nH]c4=O)O[C@@H]3COP(=O)(O)O[C@H]3[C@@H](OCOCCCl)[C@H](n4ccc(=O)[nH]c4=O)O[C@@H]3COP(=O)(O)O[C@H]3[C@@H](OCOCCCl)[C@H](n4ccc(=O)[nH]c4=O)O[C@@H]3CO)[C@@H](O)[C@H]2OCOCCCl)c(=O)[nH]1`, the Activity [3] is reported as “inactive”, the Stability [1] is reported as “Unstable” and the ΔTm [2] is reported as 11 °C.
